Source: ChEMBL document CHEMBL1132302, “Identification of pharmacokinetically stable 3, 10-dibromo-8-chlorobenzocycloheptapyridine farnesyl protein transferase inhibitors with potent enzyme and cellular activities” (J Med Chem, 1999)

Columns and labels:
[1] = Maximum concentration (Cmax) using 20%aqueous hydroxypropyl-beta-cyclodextrin (HPbetaCD) as vehicle. compound was administered orally to nude mice at a dose of 25 mg/kg; type: ADME, organism-based; set-up: dose 25 mg/kg, route oral; settings: mouse, in vivo, po
Procedure, shortened: (§1)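 Nude mice were dosed at 25 mpk, intravenously or orally as the line states, in 20% aqueous hydroxypropyl-β-cyclodextrin or 0.4% aqueous methyl cellulose. Serum was sampled over 24 h. Each time point came from sera of different animals.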

[2] = Area under curve was determined using 20%aqueous hydroxypropyl-beta-cyclodextrin (HPbetaCD) as vehicle. Compound was administered intravenously to nude mice at a dose of 25 mg/kg; type: ADME, organism-based; set-up: dose 25 mg/kg, route intravenous; settings: mouse, in vivo, iv; procedure, shortened: as §1
[3] = Area under curve was determined using 20%aqueous hydroxypropyl-beta-cyclodextrin (HPbetaCD) as vehicle. Compound was administered orally to nude mice at a dose of 25 mg/kg; type: ADME, organism-based; set-up: dose 25 mg/kg, route oral; settings: mouse, in vivo, po; procedure, shortened: as §1
[4] = target: T1, Protein farnesyltransferase (Homo sapiens, UniProt P49354+P49356); test: Inhibitory activity against Hras Farnesyltransferase (FPT).; type: protein-complex assay
[5] = Maximum concentration (Cmax) using 20%aqueous hydroxypropyl-beta-cyclodextrin (HPbetaCD) as vehicle. compound was administered intravenously to nude mice at a dose of 25 mg/kg; type: ADME, organism-based; set-up: dose 25 mg/kg, route intravenous; settings: mouse, in vivo, iv; procedure, shortened: as §1
[6] = Half life was administered by using 20%aqueous hydroxypropyl-beta-cyclodextrin (HPbetaCD) as vehicle to nude mice at a dose of 25mpk,; type: ADME, organism-based; settings: mouse, in vivo, 25 mg/kg
[7] = Bioavailability in mouse (nude) using 20% aqueous hydroxypropyl-beta-cyclodextrin (HPbetaCD) as vehicle 25 mg/kg; type: ADME, organism-based; settings: in vivo; for bioavailability: nude
NIH-3T3 (Mus musculus) = test: inhibition of tumor colony formation in soft agar
[8] = target: T1, Protein farnesyltransferase; test: Effect on Ras processing in Cos-1 monkey kidney cells expressing either H-Ras-Val 12-CVLS or H-Ras-Val12.; type: functional, cell-based, Cercopithecidae
Procedure, shortened: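 Ras processing was tested in Cos-1 monkey kidney cells transiently expressing H-Ras-Val12-CVLS or H-Ras-Val12. IC50 values are single-point determinations.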

[9] = Area under curve was determined using 20%aqueous hydroxypropyl-beta-cyclodextrin (HPbetaCD) as vehicle. Compound was administered orally to nude mice at a dose of 25 mg/kg (Run time = 7 hr); type: ADME, organism-based; set-up: dose 25 mg/kg, route oral; settings: mouse, in vivo, po
Procedure, shortened: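 Nude mice received 25 mpk in 20% aqueous hydroxypropyl-β-cyclodextrin, by the route the line gives. Serum was collected over a shortened 7-h run rather than 24 h. Each time point used sera from different animals.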

[10] = Area under curve was determined using 0.4% Methyl cellulose (MC) as vehicle. Compound was administered orally to nude mice at a dose of 25 mg/kg; type: ADME, organism-based; set-up: dose 25 mg/kg, route oral; settings: mouse, in vivo, po; procedure, shortened: as §1
[11] = Maximum concentration (Cmax) using 0.4% Methyl cellulose (MC) as vehicle. compound was administered orally to nude mice at a dose of 25 mg/kg; type: ADME, organism-based; set-up: dose 25 mg/kg, route oral; settings: mouse, in vivo, po; procedure, shortened: as §1
[12] = target: T1, Protein farnesyltransferase; test: Inhibition of [3H]FPP incorporation into His6-H-Ras-CVLS by farnesyl transferase; type: protein-complex assay

| IC50 [4] [nM] | IC50 [8] [nM] | Structure (SMILES) | IC50 (NIH-3T3 (Mus musculus)) [nM] | also measured |
| --- | --- | --- | --- | --- |
| 2.7 | < 10 | NC(=O)C(=O)N1CCC(CC(=O)N2CCC([C@H]3c4ncc(Br)cc4CCc4cc(Cl)cc(Br)c43)CC2)CC1 | 85 | Cmax [1]: 7.1 µM; AUC [2]: 27100 ng·h/mL; AUC [3]: 45000 ng·h/mL; Cmax [5]: 26.2 µM; half-life [6]: 1.1 h; F [7]: 166% |
| 76.1 | – | O=C(CC1CCN(S(=O)(=O)c2ccccc2)CC1)N1CCC([C@H]2c3ncc(Br)cc3CCc3cc(Cl)cc(Br)c32)CC1 | – | – |
| 4.3 | 9 | O=C(CC1CCN(C(=O)Cn2cccc2)CC1)N1CCC([C@H]2c3ncc(Br)cc3CCc3cc(Cl)cc(Br)c32)CC1 | 460 | – |
| – | 25 | NC(=O)CNC(=O)N1CCC(CC(=O)N2CCC([C@H]3c4ncc(Br)cc4CCc4cc(Cl)cc(Br)c43)CC2)CC1 | 330 | IC50 [12]: 0.9 nM |
| – | 140 | C[C@H](N)C(=O)N1CCC(CC(=O)N2CCC([C@H]3c4ncc(Br)cc4CCc4cc(Cl)cc(Br)c43)CC2)CC1 | – | – |

Further lines, the molecule ahead of its results:

| Structure (SMILES) | IC50 [4] [nM] | IC50 [8] [nM] | IC50 (NIH-3T3 (Mus musculus)) [nM] | also measured |
| --- | --- | --- | --- | --- |
| C[C@@H](N)C(=O)N1CCC(CC(=O)N2CCC([C@H]3c4ncc(Br)cc4CCc4cc(Cl)cc(Br)c43)CC2)CC1 | 7.9 | 39 | 200 | – |
| CN(C)C(=O)C(=O)N1CCC(CC(=O)N2CCC([C@H]3c4ncc(Br)cc4CCc4cc(Cl)cc(Br)c43)CC2)CC1 | – | 10 | 120 | Cmax [1]: 3.2 µM; AUC [2]: 7530 ng·h/mL; Cmax [5]: 26.3 µM; half-life [6]: 1.04 h; bioavailability [7]: 30%; AUC at 7 h [9]: 2260 ng·h/mL |
| O=C(O)c1cncc(C(=O)N2CCC(CC(=O)N3CCC([C@H]4c5ncc(Br)cc5CCc5cc(Cl)cc(Br)c54)CC3)CC2)c1 | 0.8 | > 1000 | > 500 | – |
| NC(=O)c1cncc(C(=O)N2CCC(CC(=O)N3CCC([C@H]4c5ncc(Br)cc5CCc5cc(Cl)cc(Br)c54)CC3)CC2)c1 | 2.2 | 21 | 500 | – |
| NC(=O)N1CCC(CC(=O)N2CCC([C@H]3c4ncc(Br)cc4CCc4cc(Cl)cc(Br)c43)CC2)CC1 [LONAFARNIB] | – | – | 75 | AUC [10]: 41400 ng·h/mL; Cmax [1]: 8.84 µM; Cmax [11]: 16.6 µM; AUC [2]: 31800 ng·h/mL; AUC [3]: 24100 ng·h/mL; Cmax [5]: 20 µM; half-life [6]: 1.4 h; bioavailability [7]: 75.8% |
| O=C(O)CNC(=O)N1CCC(CC(=O)N2CCC([C@H]3c4ncc(Br)cc4CCc4cc(Cl)cc(Br)c43)CC2)CC1 | – | – | > 500 | – |
| CCN(CC)C(=O)CN1CCC(CC(=O)N2CCC([C@H]3c4ncc(Br)cc4CCc4cc(Cl)cc(Br)c43)CC2)CC1 | – | 40 | 300 | – |
